Test results: PMC6378121 (Bioorganic chemistry, 2018)
Like-named read-outs stand apart in the source and are kept apart here.

Assays:
P-gp = details: cited from earlier work
PARP-1 = PARP-1 (Homo sapiens, UniProt P09874); assay: PARP-1 radioligand binding assay with [125I]KX1 in OVCAR8 cells
How it was run: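 OVCAR8 ovarian cancer cells (BRCA1 methylated) seeded at 40,000 cells/well 24 h before the assay. Test compound diluted in RPMI (100 μM–0.064 nM), added with the [125I]KX1 radioligand, equilibrated 1 hr, then washed with PBS. Wells counted on a gamma counter. IC50 from non-linear sigmoidal dose-response fit, n=3; dose ranges were adjusted between repeats.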

recombinant human P-gp = recombinant human P-gp (Homo sapiens, UniProt P08183); assay: Pgp-Glo assay; details: for Luminescence from unmetabolized ATP (P-gp ATPase stimulation or inhibition): 20 μM compound, 5 mM ATP, 1 hr at 37°C, normalized to Na3VO4
recombinant human P-gp, sequence (P08183 whole entry): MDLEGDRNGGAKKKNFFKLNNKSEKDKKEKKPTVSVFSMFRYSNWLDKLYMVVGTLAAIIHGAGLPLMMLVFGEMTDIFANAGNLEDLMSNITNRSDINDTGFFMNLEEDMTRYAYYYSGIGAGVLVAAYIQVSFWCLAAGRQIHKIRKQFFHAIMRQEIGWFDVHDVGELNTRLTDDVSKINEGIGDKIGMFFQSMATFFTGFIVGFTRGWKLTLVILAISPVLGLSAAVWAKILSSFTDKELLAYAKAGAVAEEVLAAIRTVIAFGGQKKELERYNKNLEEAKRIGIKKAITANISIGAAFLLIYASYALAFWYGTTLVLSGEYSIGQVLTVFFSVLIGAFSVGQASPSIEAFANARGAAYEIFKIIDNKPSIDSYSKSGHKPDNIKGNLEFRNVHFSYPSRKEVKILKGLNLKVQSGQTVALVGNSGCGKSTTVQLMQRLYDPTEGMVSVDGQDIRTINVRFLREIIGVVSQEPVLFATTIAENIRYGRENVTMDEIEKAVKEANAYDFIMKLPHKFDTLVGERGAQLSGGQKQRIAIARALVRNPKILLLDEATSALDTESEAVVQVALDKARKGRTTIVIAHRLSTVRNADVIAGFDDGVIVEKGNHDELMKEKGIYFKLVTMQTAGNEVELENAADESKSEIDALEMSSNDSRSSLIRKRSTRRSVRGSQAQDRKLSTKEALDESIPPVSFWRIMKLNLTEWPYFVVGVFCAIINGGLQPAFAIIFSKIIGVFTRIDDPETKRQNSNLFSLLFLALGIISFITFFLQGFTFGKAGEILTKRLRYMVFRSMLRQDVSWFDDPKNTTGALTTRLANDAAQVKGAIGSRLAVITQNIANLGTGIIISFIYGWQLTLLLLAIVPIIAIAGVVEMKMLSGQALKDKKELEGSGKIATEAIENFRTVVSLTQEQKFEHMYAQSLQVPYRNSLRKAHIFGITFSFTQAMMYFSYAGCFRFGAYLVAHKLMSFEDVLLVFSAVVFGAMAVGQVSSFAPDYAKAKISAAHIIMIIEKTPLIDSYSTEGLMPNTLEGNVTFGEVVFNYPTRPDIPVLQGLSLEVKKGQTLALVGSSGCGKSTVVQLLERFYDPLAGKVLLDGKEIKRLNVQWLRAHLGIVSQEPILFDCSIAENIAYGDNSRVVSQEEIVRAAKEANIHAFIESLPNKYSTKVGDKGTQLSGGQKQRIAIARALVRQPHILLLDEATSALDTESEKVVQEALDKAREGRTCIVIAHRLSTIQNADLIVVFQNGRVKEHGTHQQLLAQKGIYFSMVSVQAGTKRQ

PARP-1, sequence (P09874 whole entry): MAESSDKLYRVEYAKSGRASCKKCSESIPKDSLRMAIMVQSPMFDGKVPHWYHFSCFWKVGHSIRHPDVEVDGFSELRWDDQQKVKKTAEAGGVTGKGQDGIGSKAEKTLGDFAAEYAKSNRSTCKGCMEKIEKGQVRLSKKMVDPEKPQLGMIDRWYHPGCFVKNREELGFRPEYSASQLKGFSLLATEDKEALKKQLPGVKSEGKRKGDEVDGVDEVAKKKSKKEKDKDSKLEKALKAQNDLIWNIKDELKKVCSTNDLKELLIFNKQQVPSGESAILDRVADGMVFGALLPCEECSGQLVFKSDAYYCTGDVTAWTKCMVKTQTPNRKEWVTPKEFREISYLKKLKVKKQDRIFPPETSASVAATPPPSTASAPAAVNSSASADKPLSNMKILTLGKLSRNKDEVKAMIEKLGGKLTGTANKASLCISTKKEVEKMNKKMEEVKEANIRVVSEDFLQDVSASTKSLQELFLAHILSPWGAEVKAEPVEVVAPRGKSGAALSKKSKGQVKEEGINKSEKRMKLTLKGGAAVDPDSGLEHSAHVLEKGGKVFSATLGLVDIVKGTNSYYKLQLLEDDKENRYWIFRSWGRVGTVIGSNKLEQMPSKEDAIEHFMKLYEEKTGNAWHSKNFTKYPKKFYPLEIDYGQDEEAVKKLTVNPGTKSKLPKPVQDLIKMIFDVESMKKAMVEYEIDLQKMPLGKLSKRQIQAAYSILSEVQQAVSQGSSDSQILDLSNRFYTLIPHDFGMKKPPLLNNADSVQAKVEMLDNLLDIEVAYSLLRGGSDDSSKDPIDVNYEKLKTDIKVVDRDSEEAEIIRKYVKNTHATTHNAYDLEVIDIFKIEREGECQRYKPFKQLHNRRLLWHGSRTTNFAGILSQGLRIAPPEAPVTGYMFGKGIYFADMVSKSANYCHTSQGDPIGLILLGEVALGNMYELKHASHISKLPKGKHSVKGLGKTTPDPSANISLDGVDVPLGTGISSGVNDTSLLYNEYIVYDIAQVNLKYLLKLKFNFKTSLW

| Compound | IC50 (PARP-1) [nM] | Luminescence from unmetabolized ATP (P-gp ATPase stimulation or inhibition) (recombinant human P-gp) | other results |
| --- | --- | --- | --- |
| C[C@]12CCCN1CC1=NNC(=O)c3cc(F)cc4[nH]c2c1c34 [BGB-290] | – | – | P-gp substrate status (P-gp): weak P-gp substrates |
| COC1CCN(C(=O)c2cc(Cc3n[nH]c(=O)c4ccccc34)ccc2F)CC1 [Compound 2, AZD2461] | – | – | P-gp substrate status (P-gp): weak P-gp substrates; P-gp substrate status (P-gp; listed as AZD2461): poor P-gp substrate |
| O=C(c1cc(Cc2n[nH]c(=O)c3ccccc23)ccc1F)N1CC2(C1)CN(c1ccc(F)cc1)C2 [Compound 14, 4-(4-fluoro-3-(6-(4-fluorophenyl)-2,6-diazaspiro[3.3]heptane-2-carbonyl)benzyl)phthalazin-1(2H)-one] | 0.3 | increased luminescence | – |
| O=C(c1cc(Cc2n[nH]c(=O)c3ccccc23)ccc1F)N1CC2(CC(c3ccc(F)cc3)C2)C1 [Compound 17, 4-(4-fluoro-3-(6-(4-fluorophenyl)-2-azaspiro[3.3]heptane-2-carbonyl)benzyl)phthalazin-1(2H)-one] | 2.8 | increased luminescence | – |
| [Na+].[Na+].[Na+].[O]=[V]([O-])([O-])[O-] [Na3VO4, reference compound] | – | increased luminescence | – |
| O=C(c1cc(Cc2n[nH]c(=O)c3ccccc23)ccc1F)N1CCN(C(=O)C2CC2)CC1 [olaparib] | – | – | P-gp substrate status (P-gp): known substrates for P-gp |
| C[C@]1(c2nc3c(C(N)=O)cccc3[nH]2)CCCN1 [veliparib] | – | – | P-gp substrate status (P-gp): weak P-gp substrates |

Continued, in another order:

| IC50 (PARP-1) [nM] | Luminescence from unmetabolized ATP (P-gp ATPase stimulation or inhibition) (recombinant human P-gp) | Compound | other results |
| --- | --- | --- | --- |
| 10.7 ± 1.1 | – | O=C(c1cc(Cc2n[nH]c(=O)c3ccccc23)ccc1F)N1CC2(CC(OCCF)C2)C1 [Compound 9a, 4-(4-fluoro-3-(6-(2-fluoroethoxy)-2-azaspiro[3.3]heptane-2-carbonyl)benzyl)phthalazin-1(2H)-one] | – |
| 7.5 ± 1.1 | – | O=C(c1cc(Cc2n[nH]c(=O)c3ccccc23)ccc1F)N1CC(OCCF)C1 [Compound 9b, 4-(4-fluoro-3-(3-(2-fluoroethoxy)azetidine-1-carbonyl)benzyl)phthalazin-1(2H)-one] | – |
| 10.1 ± 1.1 | – | O=C(c1cc(Cc2n[nH]c(=O)c3ccccc23)ccc1F)N1CC[C@@H](OCCF)C1 [Compound 9c, (R)-4-(4-fluoro-3-(3-(2-fluoroethoxy)pyrrolidine-1-carbonyl)benzyl)phthalazin-1(2H)-one] | – |
| 6.8 | – | O=C(c1cc(Cc2n[nH]c(=O)c3ccccc23)ccc1F)N1CC[C@H](OCCF)C1 [Compound 9d, (S)-4-(4-fluoro-3-(3-(2-fluoroethoxy)pyrrolidine-1-carbonyl)benzyl)phthalazin-1(2H)-one] | – |
| 3.9 ± 1.2 | increased luminescence | O=C(c1cc(Cc2n[nH]c(=O)c3ccccc23)ccc1F)N1CCC(OCCF)CC1 [Compound 9e, 4-(4-fluoro-3-(4-(2-fluoroethoxy)piperidine-1-carbonyl)benzyl)phthalazin-1(2H)-one] | P-gp substrate status (recombinant human P-gp; authors' conclusion from the P-gp assay): weak substrate for P-gp |
| 5.6 ± 1.1 | – | O=C(c1cc(Cc2n[nH]c(=O)c3ccccc23)ccc1F)N1CCCC(OCCF)CC1 (stereo not drawn) [Compound 9f, 4-(4-fluoro-3-(4-(2-fluoroethoxy)azepane-1-carbonyl)benzyl)phthalazin-1(2H)-one] | – |
| 0.6 ± 1.2 | – | O=C(c1cc(Cc2n[nH]c(=O)c3ccccc23)ccc1F)N1CCN(c2ccc(F)cc2)CC1 [Compound 11a, 4-(4-fluoro-3-(4-(4-fluorophenyl)piperazine-1-carbonyl)benzyl)phthalazin-1(2H)-one] | – |
| 1.3 | increased luminescence | O=C(c1cc(Cc2n[nH]c(=O)c3ccccc23)ccc1F)N1CCC(c2ccc(F)cc2)CC1 [Compound 11b, 4-(4-fluoro-3-(4-(4-fluorophenyl)piperidine-1-carbonyl)benzyl)phthalazin-1(2H)-one] | – |
